Measured values taken from ChEMBL document CHEMBL1208718, “Rational design of a novel peripherally-restricted, orally active CB(1) cannabinoid antagonist containing a 2,3-diarylpyrrole motif” (Bioorg Med Chem Lett, 2010).

Legend:
[1] = target: T1, Cannabinoid receptor 2 (Rattus norvegicus) (UniProt Q9QZN9); assay: Binding affinity to CB2 receptor in rat spleen homogenates at 1 uM; format: tissue-based
T1 sequence (whole entry): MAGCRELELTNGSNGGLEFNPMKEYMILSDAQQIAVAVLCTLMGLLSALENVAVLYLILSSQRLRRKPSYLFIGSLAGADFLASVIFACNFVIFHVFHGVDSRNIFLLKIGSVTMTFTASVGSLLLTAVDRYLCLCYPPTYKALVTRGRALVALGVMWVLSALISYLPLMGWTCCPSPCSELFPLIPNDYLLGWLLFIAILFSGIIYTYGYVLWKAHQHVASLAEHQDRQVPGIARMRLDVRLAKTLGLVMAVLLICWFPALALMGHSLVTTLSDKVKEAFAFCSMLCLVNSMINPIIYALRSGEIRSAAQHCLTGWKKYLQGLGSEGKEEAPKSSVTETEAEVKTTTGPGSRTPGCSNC

Cannabinoid receptor 1 [2] = target: Cannabinoid receptor 1 (Rattus norvegicus, UniProt P20272); assay: Binding affinity to CB1 receptor in rat brain synaptosomal membranes; format: cell membranes
Cannabinoid receptor 1 (Rattus norvegicus, UniProt P20272), sequence (P20272 whole entry): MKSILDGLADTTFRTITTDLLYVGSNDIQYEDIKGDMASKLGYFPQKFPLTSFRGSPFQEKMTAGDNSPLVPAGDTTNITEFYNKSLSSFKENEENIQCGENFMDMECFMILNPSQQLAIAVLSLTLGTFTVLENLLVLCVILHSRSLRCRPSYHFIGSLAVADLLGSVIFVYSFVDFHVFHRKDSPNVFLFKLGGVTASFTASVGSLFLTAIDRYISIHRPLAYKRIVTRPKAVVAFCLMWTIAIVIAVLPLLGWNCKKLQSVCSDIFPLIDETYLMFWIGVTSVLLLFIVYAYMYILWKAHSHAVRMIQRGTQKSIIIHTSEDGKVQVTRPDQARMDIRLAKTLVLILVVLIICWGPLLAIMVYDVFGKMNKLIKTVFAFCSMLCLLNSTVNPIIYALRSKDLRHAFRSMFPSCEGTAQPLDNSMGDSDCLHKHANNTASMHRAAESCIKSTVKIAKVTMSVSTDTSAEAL

Mus musculus [3] = assay: Ex vivo displacement of [3H]CP-55940 from mouse brain homogenates without cerebellum at 10 mg/kg, iv after 30 mins; format: functional
How it was run: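 Mice dosed iv at 10 mg/kg and killed by decapitation 30 min later. Brain homogenized without cerebellum, and inhibition of [3H]-CP55940 binding measured in the homogenate.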

Mus musculus [4] = assay: Reversal of CP-55940-induced hypothermia in po dosed mouse at 30 mg/kg, po; format: functional
How it was run: (§1)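 Mice dosed orally with antagonist, then challenged with CP55940 0.3 mg/kg ip to induce hypothermia. Reversal scored as DE50 (mg/kg po) or as % reversal at a single oral dose.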

Mus musculus [5] = assay: Reversal of CP-55940-induced inhibition of intestinal transit in mouse at 10 mg/kg, po; format: functional; design: scale not given: the % may be the effect or the level left
How it was run: (§2)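 Mice dosed orally with antagonist, then given CP55940 0.15 mg/kg ip to inhibit intestinal transit. Reversal scored as DE50 (mg/kg po) or as % reversal at a single oral dose.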

Mus musculus [6] = assay: Reversal of CP-55940-induced inhibition of intestinal transit in po dosed mouse; format: functional; how it was run: as §2
Liver microsomes [7] = assay: Metabolic stability in human liver microsomes at 5 uM after 10 mins by HPLC analysis in presence of NADPH; format: ADME, Microsome
How it was run: (§3)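 Hepatic microsomal fractions from mouse, rat and human were used at 1 mg/mL microsomal protein, with 10 min incubation of substrate.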

[8] = Drug level in Swiss CD1 mouse brain assessed per gram of tissue at 10 mg/kg, po after 6 hrs; format: ADME, organism-based; design: dose 10 mg/kg, route oral; conditions: read-out: Drug uptake
How it was run: (§4)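 Male Swiss CD1 mice received a single oral 10 mg/kg dose. Drug levels were measured in plasma (ng/mL) and brain (ng/g tissue) over 24 h.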

[9] = Oral bioavailability in Swiss CD1 mouse at 10 mg/kg; conditions: in vivo
[10] = Cmax in Swiss CD1 mouse at 10 mg/kg, po after 2 hrs; format: ADME, organism-based; design: dose 10 mg/kg, route oral; conditions: in vivo; how it was run: as §4
[11] = AUC (0 to 24 hrs) ratio in brain to plasma of Swiss CD1 mouse at 10 mg/kg, po; format: ADME, organism-based; design: dose 10 mg/kg, route oral
Cannabinoid receptor 1 [12] = target: T2, Cannabinoid receptor 1 (Homo sapiens, UniProt P21554); assay: Antagonist activity at CB1 receptor in forskolin-stimulated human U373-MG cells assessed as inhibition of CP-55940-induced cAMP accumulation; format: functional, cell-based, U-373MG ATCC
T2 sequence (P21554 whole entry): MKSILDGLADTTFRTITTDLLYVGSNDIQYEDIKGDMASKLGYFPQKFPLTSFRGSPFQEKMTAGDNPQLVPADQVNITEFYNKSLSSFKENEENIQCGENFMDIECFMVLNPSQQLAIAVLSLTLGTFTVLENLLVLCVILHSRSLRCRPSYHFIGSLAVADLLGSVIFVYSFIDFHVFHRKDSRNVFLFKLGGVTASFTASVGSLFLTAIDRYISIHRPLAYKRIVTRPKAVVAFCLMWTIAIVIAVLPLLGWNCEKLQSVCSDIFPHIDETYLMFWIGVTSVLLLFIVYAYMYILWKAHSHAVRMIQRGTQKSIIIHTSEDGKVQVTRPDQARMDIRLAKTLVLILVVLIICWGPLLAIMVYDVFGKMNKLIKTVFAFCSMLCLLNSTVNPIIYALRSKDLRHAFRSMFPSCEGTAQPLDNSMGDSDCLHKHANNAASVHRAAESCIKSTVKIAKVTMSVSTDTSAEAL
How it was run: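 Human U373-MG cells; forskolin-stimulated cAMP accumulation was inhibited with CP55940, and the antagonist was tested over a range of concentrations for reversal of that inhibition. The EC50 was derived from the concentration–response.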

Liver microsomes [13] = assay: Metabolic stability in rat liver microsomes at 5 uM after 10 mins by HPLC analysis in presence of NADPH; format: ADME, Microsome; how it was run: as §3
[14] = Metabolic stability in mouse liver microsomes at 5 uM after 10 mins by HPLC analysis in presence of NADPH; format: ADME, Microsome; how it was run: as §3
Cannabinoid receptor 1 [15] = target: T2, Cannabinoid receptor 1; assay: Inhibition of human recombinant CB1 receptor expressed in CHO cells; format: cell-based
Mus musculus [16] = assay: Reversal of CP-55940-induced hypothermia in po dosed mouse; format: functional; how it was run: as §1

Structure (SMILES) | inhibition [1] | IC50 (Cannabinoid receptor 1 [2]) | inhibition in vivo at 10 mg/kg (Mus musculus [3]) | further results
Cn1c(C(=O)N2CCC(C(N)=O)(N3CCOCC3)CC2)cc(-c2ccc(Cl)cc2Cl)c1-c1ccc(Cl)cc1 | 42% | 34 nM | 32% | –
CS(=O)(=O)CCn1c(C(=O)N2CCC(C(N)=O)(N3CCCCC3)CC2)cc(-c2ccc(Cl)cc2Cl)c1-c1ccc(Cl)cc1 | 26% | 0.4 nM | 19% | –
CS(=O)(=O)NCCCn1c(C(=O)N2CCC(C(N)=O)(N3CCCCC3)CC2)cc(-c2ccc(Cl)cc2Cl)c1-c1ccc(Cl)cc1 | 16% | 1.4 nM | 18% | Activity (Mus musculus [4]): 1%; Activity (Mus musculus [5]): 51%
Cn1c(C(=O)N2CCC(C(N)=O)(c3ccccc3)CC2)cc(-c2ccc(Cl)cc2Cl)c1-c1ccc(Cl)cc1 | 17% | 0.7 nM | 86% | –
N#CCCn1c(C(=O)N2CCC(C(N)=O)(N3CCCCC3)CC2)cc(-c2ccc(Cl)cc2Cl)c1-c1ccc(Cl)cc1 | 18% | 8 nM | 39% | –
CC1(C)CCN(C2(C(N)=O)CCN(C(=O)c3cc(-c4ccc(Cl)cc4Cl)c(-c4ccc(Cl)cc4)n3CCCNS(C)(=O)=O)CC2)CC1 | 27% | 4.3 nM | 33% | Activity (Mus musculus [4]): 0%; ED50 (Mus musculus [6]): 4.1 mg/kg
CC(C)(CCCn1c(C(=O)N2CCC(C(N)=O)(N3CCCCC3)CC2)cc(-c2ccc(Cl)cc2Cl)c1-c1ccc(Cl)cc1)C(=O)O | 52% | 160 nM | – | –
CS(=O)(=O)NCCCn1c(C(=O)N2CCC(C(N)=O)(N3CCC(F)(F)CC3)CC2)cc(-c2ccc(Cl)cc2Cl)c1-c1ccc(Cl)cc1 | 39% | 1 nM | 28% | Stability (Liver microsomes [7]): Stable; concentration at 6 h [8]: 6.4 ng/g; bioavailability [9]: 37%; Cmax [10]: 570 ng/mL; Kp [11]: 0.01; Activity (Mus musculus [4]): 0%; ED50 (Mus musculus [6]): 2.4 mg/kg; EC50 (Cannabinoid receptor 1 [12]): 15 nM; Stability (Liver microsomes [13]): Stable; Stability [14]: Stable; IC50 (Cannabinoid receptor 1 [15]): 1.4 nM
NC(=O)C1(N2CCCCC2)CCN(C(=O)c2cc(-c3ccc(Cl)cc3Cl)c(-c3ccc(Cl)cc3)n2CCC(=O)O)CC1 | 14% | 180 nM | – | –
Cn1c(C(=O)N2CCC(C(N)=O)(N3CCCCC3)CC2)cc(-c2ccc(Cl)cc2Cl)c1-c1ccc(Cl)cc1 | 48% | 0.2 nM | 96% | –
Cc1c(C(=O)NN2CCCCC2)nn(-c2ccc(Cl)cc2Cl)c1-c1ccc(Cl)cc1 [RIMONABANT] | 66% | – | 100% | ED50 (Mus musculus [16]): 0.6 mg/kg; ED50 (Mus musculus [6]): 1 mg/kg
